Published values collected from several papers.
Compare with care: the assays were run in different laboratories.
Matrix: plasma

| Structure (SMILES) | technique | host | route | dose | setting | measurement | result |
| --- | --- | --- | --- | --- | --- | --- | --- |
| CNCc1cc(-c2ccccc2F)n(S(=O)(=O)c2cccnc2)c1 | – | Sprague-Dawley rat | oral | 10 mg/kg | – | MRT(0-t) | 2.43 h |
| O=C(c1cc(Cc2n[nH]c(=O)c3ccccc23)ccc1F)N1CCN(C(=O)C2CC2)CC1 | – | female Sprague-Dawley rat | intravenous | – | – | MRT | 1.52 h |
| CCc1cc(C(=O)NC)c2nccc(N3CCc4c(cc(Cn5ccnc5)cc4-c4cn(C)nc4C(F)(F)F)C3=O)c2c1 | – | male Sprague-Dawley rat | oral | 100 mg/kg | single dose | MRT(0-inf) | 3.8 h |
| CCc1nc(C(N)=O)c(Nc2ccc(N3CCC(N4CCN(C)CC4)CC3)c(OC)c2)nc1NC1CCOCC1 | – | male Sprague-Dawley rat | oral | 10 mg/kg | – | MRT(0-inf) | 21.8 h |
| CCOC(=O)[C@@]12C[C@@H]1[C@@H](n1ccc3c(NC)nc(C#Cc4ccc(Cl)s4)nc31)[C@H](O)[C@@H]2O | – | male Sprague-Dawley rat | intravenous | 0.5 mg/kg | – | MRT(0-t) | 1.29 h |
| Oc1c(Br)cc(Cl)c2cccnc12 | – | Sprague-Dawley rat | intravenous | 2 mg/kg | – | MRT | 12.5 h |
| CCc1cc(OC)c2nccc(N3CCc4c(cc(Cn5ccnc5)cc4-c4cn(C)nc4C(F)(F)F)C3=O)c2c1 | – | male Sprague-Dawley rat | oral | 50 mg/kg | – | MRT(0-inf) | 2.7 h |
| C#Cc1cccc(Nc2ncnc3cc(OCCOC)c(OCCOC)cc23)c1 | – | male Sprague-Dawley rat | oral | 12 mg/kg | single dose | MRT(0-inf) | 5.1 h |
| N#Cc1ccc(Nc2nc(N)cc(Oc3c(F)cc(-c4ccc(C#N)cc4)cc3F)n2)cc1 | – | Sprague-Dawley rat | oral | 5 mg/kg | – | MRT(0-inf) | 6.48 h |
| O=C(O)/C=C/c1ccc(O)c(O)c1 | HPLC | Wistar rat | oral | – | – | MRT | 0.69 h |
| O=C(Nc1cc(F)c(F)c(F)c1)c1ccc(F)c(S(=O)(=O)NCc2cccc(B(O)O)c2)c1 | – | male Sprague-Dawley rat | oral | 20 mg/kg | – | MRT(0-inf) | 1.25 h |
| COc1nc(-c2cc(C)c(N[C@@H](C)c3cc(F)cc(F)c3)nn2)ccc1-n1cnc(C)c1 | – | male Sprague-Dawley rat | oral | 5 mg/kg | single dose | MRT(0-t) | 6.87 h |
